Consider 10 molecules from ChEMBL document CHEMBL4270533, “Lipidated α/α-AA heterogeneous peptides as antimicrobial agents” (Eur J Med Chem, 2018).

Data set [1] has as its system Staphylococcus epidermidis. As to the kind of experiment: Antimicrobial activity against methicillin-resistant Staphylococcus epidermidis RP62A after 18 hrs. It counts as functional. The gist of the method:
(§1)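 Broth microdilution. A colony was grown overnight in trypticase soy broth at 37 °C with shaking, then regrown to mid-log phase. 10^6 CFU/mL inoculum was mixed 1:1 with peptide dilutions (100 to 0.5 μg/mL) and incubated 18 h at 37°C. Read at OD600; MIC is the lowest concentration inhibiting growth. Three experiments, each in duplicate.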

In data set [2] the test system is Enterococcus faecalis. The data set can be described thus: Antimicrobial activity against vancomycin-resistant Enterococcus faecalis ATCC 700802 after 18 hrs. It counts as functional. The note with it: ATCC 700802, 18 h. The gist of the method:
as §1

The nature of data set [3]: Selectivity ratio of HC50 for hemolytic activity in human RBC to MIC for methicillin-resistant Staphylococcus aureus ATCC 33591. It counts as toxicity. The following applies: red blood cells (erythrocytes).
Data set [4] in a line: Hemolytic activity in human RBC after 1 hr. It counts as ADME, cell-based, Erythrocyte. The following applies: red blood cells (erythrocytes). The gist of the method: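 Fresh human erythrocytes, PBS-washed (1000g, 10 min), as a 5% v/v suspension mixed 1:1 with two-fold compound dilutions. Incubated 1 h at 37 °C, then centrifuged. Supernatant hemoglobin read at 540 nm. PBS served as 0% lysis and 0.1% Triton X-100 as 100% lysis; % hemolysis computed relative to these.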

For data set [5], the system named is Staphylococcus aureus. The data set can be described thus: Antimicrobial activity against methicillin-resistant Staphylococcus aureus ATCC 33591 after 18 hrs. It counts as functional. The following applies: ATCC 33591, 18 h. Summed up:
as §1

Data set [6] deals with Klebsiella pneumoniae. The data set can be described thus: Antimicrobial activity against Klebsiella pneumoniae ATCC 13383 after 18 hrs. Format: functional. The following applies: ATCC 13383, 18 h. Summed up:
(§2)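 Broth microdilution. Bacteria grown overnight in trypticase soy broth at 37 °C with shaking, then regrown to mid-log phase. 10^6 CFU/mL mixed 1:1 with peptide (100 to 0.5 μg/mL) and incubated 18 h at 37 °C. MIC taken as the lowest concentration inhibiting growth by OD600. Untreated bacteria served as control. Three experiments, each in duplicate.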

For data set [7], the system named is Escherichia coli. As to the kind of experiment: Antimicrobial activity against Escherichia coli JM109 after 18 hrs. Format: functional. The following applies: JM109, 18 h. The gist of the method: as §2
Data set [8] has as its system Escherichia coli. The data set can be described thus: Bactericidal activity against Escherichia coli assessed as time required for bacterial kill at 25 to 50 ug/ml by time kill assay. It counts as functional.
For data set [9], the system named is Escherichia coli. As to the kind of experiment: Bactericidal activity against Escherichia coli assessed as time required for bacterial kill at 12.5 ug/ml by time kill assay. Format: functional.

Converted amounts (≈) assume the structure as drawn.

The MIC is the smallest concentration in the dilution series that meets the test's criterion for growth inhibition. The low end stands for a more susceptible organism, the high end for a less susceptible organism. The HC50 is the concentration giving 50% haemolysis. Read a high HC50 as weaker haemolysis. Regarding `CCCCCCCCCCCCCCCC(=O)N[C@@H](CCCCN)C(=O)NCCN(C(=O)CCc1ccccc1)[C@@H](CCCCN)C(N)=O`, the MIC fell in the range of 3 to 6 µg/mL (≈ 4.37 to 8.73 µM) in data set [1]; 6 to 12 µg/mL (≈ 8.73 to 17.5 µM) in data set [2]; 1.5 to 3 µg/mL (≈ 2.18 to 4.37 µM) in data set [5]; 6 to 12 µg/mL (≈ 8.73 to 17.5 µM) in data set [6]; 1.5 to 3 µg/mL (≈ 2.18 to 4.37 µM) in data set [7]. In addition, in [3], the selectivity ratio was 10.4. The molecule also returned a 50% haemolytic concentration (HC50) at 1 h in [4] of 31.2 µg/mL.

For `CCCCCCCCCCCCCCCC(=O)N[C@@H](CCCCN)C(=O)NCCN(C(=O)CCc1ccccc1)[C@@H](CCCCN)C(=O)NCCN(C(=O)CCc1ccccc1)[C@@H](CCCCN)C(=O)NCCN(C(=O)CCc1ccccc1)[C@@H](CCCCN)C(N)=O`, the minimal inhibitory concentration (MIC) in [1] was 3 to 6 µg/mL (≈ 2.32 to 4.64 µM); in [2] it was 6 to 12 µg/mL (≈ 4.64 to 9.27 µM); in data set [5], 1.5 to 3 µg/mL (≈ 1.16 to 2.32 µM); in data set [6] it was greater than 25 µg/mL; in data set [7], 1.5 to 3 µg/mL (≈ 1.16 to 2.32 µM). The selectivity ratio in [3] was determined as 83. For the same molecule, the concentration for 50% haemolysis (HC50) at 1 h in [4] stood at 250 µg/mL.

On to `CCCCCCCCCCCC(=O)N[C@@H](CCCCN)C(=O)NCCN(C(=O)CCc1ccccc1)[C@@H](CCCCN)C(N)=O`, for which the MIC in [1], in data set [2], in [5], in data set [6] and in data set [7] was greater than 25 µg/mL throughout.

Take `CCCCCCCCCCCCCCCC(=O)N[C@@H](CCCCN)C(=O)NCCN(C(=O)CCCN)[C@@H](Cc1ccccc1)C(N)=O`: the Time in data set [8] was 60 min; in [9], 120 min. The HC50 at 1 h in data set [4] came out at 125 µg/mL. Moreover, the minimum inhibitory concentration (MIC) in data set [6] and in [7] was 3 µg/mL (≈ 4.55 µM) each time.

Regarding `CCCCCCCCCCCCCCCC(=O)NCCN(C(=O)CCc1ccccc1)[C@@H](CCCCN)C(N)=O`, the MIC in data set [1] is greater than 25 µg/mL; in [2], greater than 25 µg/mL; in data set [5], 25 µg/mL (≈ 44.7 µM); in data set [6], greater than 25 µg/mL; in data set [7] it was greater than 25 µg/mL.

For the molecule `CCCCCCCCCCCCCCCC(=O)N[C@@H](CCCCN)C(=O)NCCN(C(=O)CCc1ccccc1)[C@@H](CCCCN)C(=O)NCCN(C(=O)CCc1ccccc1)[C@@H](CCCCN)C(N)=O`, the minimum inhibitory concentration (MIC) in data set [1] is greater than 25 µg/mL; in data set [2] it was greater than 25 µg/mL; in data set [5], less than 3 µg/mL; in data set [6], greater than 25 µg/mL; in [7], 1.5 to 3 µg/mL (≈ 1.51 to 3.03 µM). Besides, in data set [3], the selectivity ratio is 10.4. In addition, the HC50 at 1 h in [4] worked out at 31.2 µg/mL.

Turning to `CCCCCC(=O)N[C@@H](CCCCN)C(=O)NCCN(C(=O)CCc1ccccc1)[C@@H](CCCCN)C(N)=O`, the minimum inhibitory concentration (MIC) in data set [1], in data set [2], in data set [5], in data set [6] and in data set [7] was greater than 25 µg/mL throughout.

In the case of `CCCCCCCCCC(=O)N[C@@H](CCCCN)C(=O)NCCN(C(=O)CCc1ccccc1)[C@@H](CCCCN)C(N)=O`, the MIC in [1], in [2], in [5], in [6] and in data set [7] was greater than 25 µg/mL throughout.

On to `CCCCCCCCCCCCCC(=O)N[C@@H](CCCCN)C(=O)NCCN(C(=O)CCc1ccccc1)[C@@H](CCCCN)C(N)=O`, for which the MIC in data set [1] is greater than 25 µg/mL; in data set [2] it was greater than 25 µg/mL; in data set [5], 12 to 25 µg/mL (≈ 18.2 to 37.9 µM); in data set [6], greater than 25 µg/mL; in [7], 6 to 12 µg/mL (≈ 9.11 to 18.2 µM).

`CCCCCCCC(=O)N[C@@H](CCCCN)C(=O)NCCN(C(=O)CCc1ccccc1)[C@@H](CCCCN)C(N)=O`: the MIC in data set [1], in data set [2], in [5], in [6] and in data set [7] was greater than 25 µg/mL each time.
